# Entries after “also recorded” stand apart in the source; their conditions may differ.
# Assay: Safety and tolerability
# Format: in vivo, human
# How it was run: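 Open-label multicentre phase I/IIa trial in adults with advanced or metastatic solid tumours. Part 1 used 3+3 oral capsule escalation at 50–800 mg/day to define DLT and MTD. Part 2 gave tablets. Treatment continued until progression, intolerable AE or study end, with dose decisions by a safety monitoring board. AEs of special interest were monitored. The safety population was all dosed patients, summarised by dose level.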
smiles,measurement,setting,value
Cn1cc(-c2ccc3c(c2)ncn3-c2cc(NS(=O)(=O)C3CC3)cc(-c3ccc(F)cc3F)c2)cn1 [ODM-203],Decreased appetite,capsule 600 mg (n=30),9 (30.0) n (%)
same,Diarrhoea,capsule 600 mg (n=30),17 (56.7) n (%)
same,Dry mouth,capsule 600 mg (n=30),14 (46.7) n (%)
same,Dry skin,capsule 600 mg (n=30),1 (3.3) n (%)
same,Dysgeusia,capsule 600 mg (n=30),5 (16.7) n (%)
same,Epistaxis,capsule 600 mg (n=30),8 (26.7) n (%)
same,Fatigue,capsule 600 mg (n=30),10 (33.3) n (%)
same,Hyperbilirubinaemia,capsule 600 mg (n=30),10 (33.3) n (%)
same,Hyperphosphataemia,capsule 600 mg (n=30),6 (20.0) n (%)
same,Hypertension,capsule 600 mg (n=30),5 (16.7) n (%)
same,Jaundice,capsule 600 mg (n=30),10 (33.3) n (%)
same,Mucosal inflammation,capsule 600 mg (n=30),1 (3.3) n (%)
same,Myalgia,capsule 600 mg (n=30),4 (13.3) n (%)
same,Nasal dryness,capsule 600 mg (n=30),5 (16.7) n (%)
same,Nausea,capsule 600 mg (n=30),4 (13.3) n (%)
same,Onycholysis,capsule 600 mg (n=30),6 (20.0) n (%)
same,Palmar-plantar eryrthodysaestesia,capsule 600 mg (n=30),11 (36.7) n (%)
same,Related AE,capsule 600 mg (n=30),30 (100) n (%)
same,Related SAEs,capsule 600 mg (n=30),8 (26.7) n (%)
same,Stomatitis,capsule 600 mg (n=30),11 (36.7) n (%)
same,Vomiting,capsule 600 mg (n=30),2 (6.7) n (%)
same,Weight decreased,capsule 600 mg (n=30),10 (33.3) n (%)
same,patients with a DLT (punctate keratitis),capsule 800 mg,1 patient
same,AE leading to death,capsule 800 mg (n=7),0 n (%)
same,AE leading to discontinuation,capsule 800 mg (n=7),3 (42.9) n (%)
same,AE leading to dose reduction,capsule 800 mg (n=7),0 n (%)
same,AE leading to treatment interruption,capsule 800 mg (n=7),5 (71.4) n (%)
same,Alopecia,capsule 800 mg (n=7),5 (71.4) n (%)
same,Any AE,capsule 800 mg (n=7),7 (100) n (%)
same,Arthralgia,capsule 800 mg (n=7),4 (57.1) n (%)
same,Asthenia,capsule 800 mg (n=7),2 (28.6) n (%)
same,Blood bilirubin increased,capsule 800 mg (n=7),3 (42.9) n (%)
same,Conjugated bilirubin increased,capsule 800 mg (n=7),0 n (%)
same,Decreased appetite,capsule 800 mg (n=7),1 (14.3) n (%)
same,Diarrhoea,capsule 800 mg (n=7),4 (57.1) n (%)
same,Dry skin,capsule 800 mg (n=7),1 (14.3) n (%)
same,Dysgeusia,capsule 800 mg (n=7),1 (14.3) n (%)
same,Epistaxis,capsule 800 mg (n=7),3 (42.9) n (%)
same,Fatigue,capsule 800 mg (n=7),2 (28.6) n (%)
same,Hyperbilirubinaemia,capsule 800 mg (n=7),4 (57.1) n (%)
same,Hyperphosphataemia,capsule 800 mg (n=7),3 (42.9) n (%)
same,Hypertension,capsule 800 mg (n=7),0 n (%)
same,Jaundice,capsule 800 mg (n=7),2 (28.6) n (%)
same,Mucosal inflammation,capsule 800 mg (n=7),0 n (%)
same,Myalgia,capsule 800 mg (n=7),2 (28.6) n (%)
same,Nasal dryness,capsule 800 mg (n=7),0 n (%)
same,Nausea,capsule 800 mg (n=7),0 n (%)
same,Onycholysis,capsule 800 mg (n=7),2 (28.6) n (%)
same,Palmar-plantar eryrthodysaestesia,capsule 800 mg (n=7),1 (14.3) n (%)
same,Related AE,capsule 800 mg (n=7),7 (100) n (%)
same,Related SAEs,capsule 800 mg (n=7),1 (14.3) n (%)
same,Stomatitis,capsule 800 mg (n=7),4 (57.1) n (%)
same,Vomiting,capsule 800 mg (n=7),0 n (%)
same,Weight decreased,capsule 800 mg (n=7),1 (14.3) n (%)
same,maximum tolerated dose (MTD),"capsule, up to 800 mg once daily",not established; also recorded: not reached
same,arthralgia grade 3 events,in vivo,two
same,hypertension considered related to study treatment,in vivo,14 patients
same,hypertension events of grade 3 or higher,in vivo,three
same,myalgia grade 3,in vivo,two
same,increased alanine transaminase levels,of 30 patients treated with 400 mg/day,three
same,Hypertension,patients,19%
same,Myalgia,patients,16.7%
same,back pain,patients,11.9%
same,grade 3 hypertension,patients,3.6%
same,ocular events,patients,19.0%
same,AEs leading to dose reductions,"patients, N=84",10.7%
same,AEs leading to treatment interruption,"patients, N=84",72.6%
same,bilirubin increase-related events,"patients, N=84",75%
same,diarrhoea (AE related to treatment),"patients, N=84",50%
same,dry mouth (AE related to treatment),"patients, N=84",34.5%
same,events resulting in treatment discontinuation,"patients, N=84",35.7%
same,palmar-plantar eryrthrodysesthesia (AE related to treatment),"patients, N=84",35.7%
same,stomatitis (AE related to treatment),"patients, N=84",40.5%
same,AEs considered related to the treatment,"share of AEs, all doses",70.4%
same,AEs grade 1 or 2 in severity,"share of AEs, all doses",89.2%
same,AE leading to death,tablet 200 mg (n=3),0 n (%)
same,AE leading to discontinuation,tablet 200 mg (n=3),0 n (%)
same,AE leading to dose reduction,tablet 200 mg (n=3),0 n (%)
same,AE leading to treatment interruption,tablet 200 mg (n=3),0 n (%)
same,Alopecia,tablet 200 mg (n=3),1 (33.3) n (%)
same,Any AE,tablet 200 mg (n=3),3 (100) n (%)
same,Arthralgia,tablet 200 mg (n=3),1 (33.3) n (%)
same,Asthenia,tablet 200 mg (n=3),0 n (%)
same,Blood bilirubin increased,tablet 200 mg (n=3),2 (66.7) n (%)
same,Conjugated bilirubin increased,tablet 200 mg (n=3),0 n (%)
same,Decreased appetite,tablet 200 mg (n=3),1 (33.3) n (%)
same,Diarrhoea,tablet 200 mg (n=3),0 n (%)
same,Dry mouth,tablet 200 mg (n=3),1 (33.3) n (%)
same,Dry skin,tablet 200 mg (n=3),0 n (%)
same,Dysgeusia,tablet 200 mg (n=3),1 (33.3) n (%)
same,Epistaxis,tablet 200 mg (n=3),0 n (%)
same,Fatigue,tablet 200 mg (n=3),1 (33.3) n (%)
same,Hyperbilirubinaemia,tablet 200 mg (n=3),0 n (%)
same,Hyperphosphataemia,tablet 200 mg (n=3),0 n (%)
same,Hypertension,tablet 200 mg (n=3),1 (33.3) n (%)
same,Jaundice,tablet 200 mg (n=3),0 n (%)
same,Mucosal inflammation,tablet 200 mg (n=3),0 n (%)
same,Myalgia,tablet 200 mg (n=3),1 (33.3) n (%)
same,Nasal dryness,tablet 200 mg (n=3),0 n (%)
same,Nausea,tablet 200 mg (n=3),0 n (%)
same,Onycholysis,tablet 200 mg (n=3),0 n (%)
same,Palmar-plantar eryrthodysaestesia,tablet 200 mg (n=3),0 n (%)
same,Related AE,tablet 200 mg (n=3),3 (100) n (%)
same,Related SAEs,tablet 200 mg (n=3),0 n (%)
same,Stomatitis,tablet 200 mg (n=3),1 (33.3) n (%)
same,Vomiting,tablet 200 mg (n=3),0 n (%)
same,Weight decreased,tablet 200 mg (n=3),0 n (%)
same,AE leading to death,tablet 300 mg (n=3),0 n (%)
same,AE leading to discontinuation,tablet 300 mg (n=3),0 n (%)
same,AE leading to dose reduction,tablet 300 mg (n=3),1 (33.3) n (%)
same,AE leading to treatment interruption,tablet 300 mg (n=3),1 (33.3) n (%)
same,Alopecia,tablet 300 mg (n=3),1 (33.3) n (%)
same,Any AE,tablet 300 mg (n=3),3 (100) n (%)
same,Arthralgia,tablet 300 mg (n=3),2 (66.7) n (%)
same,Asthenia,tablet 300 mg (n=3),3 (100) n (%)
same,Blood bilirubin increased,tablet 300 mg (n=3),0 n (%)
same,Conjugated bilirubin increased,tablet 300 mg (n=3),1 (33.3) n (%)
same,Decreased appetite,tablet 300 mg (n=3),2 (66.7) n (%)
same,Diarrhoea,tablet 300 mg (n=3),1 (33.3) n (%)
same,Dry mouth,tablet 300 mg (n=3),1 (33.3) n (%)
same,Dry skin,tablet 300 mg (n=3),1 (33.3) n (%)
same,Dysgeusia,tablet 300 mg (n=3),1 (33.3) n (%)
same,Epistaxis,tablet 300 mg (n=3),1 (33.3) n (%)
same,Fatigue,tablet 300 mg (n=3),0 n (%)
same,Hyperbilirubinaemia,tablet 300 mg (n=3),1 (33.3) n (%)
same,Hyperphosphataemia,tablet 300 mg (n=3),1 (33.3) n (%)
same,Hypertension,tablet 300 mg (n=3),0 n (%)
same,Jaundice,tablet 300 mg (n=3),1 (33.3) n (%)
same,Mucosal inflammation,tablet 300 mg (n=3),1 (33.3) n (%)
same,Myalgia,tablet 300 mg (n=3),0 n (%)
same,Nasal dryness,tablet 300 mg (n=3),1 (33.3) n (%)
same,Nausea,tablet 300 mg (n=3),0 n (%)
same,Onycholysis,tablet 300 mg (n=3),0 n (%)
same,Palmar-plantar eryrthodysaestesia,tablet 300 mg (n=3),1 (33.3) n (%)
same,Related AE,tablet 300 mg (n=3),3 (100) n (%)
same,Related SAEs,tablet 300 mg (n=3),1 (33.3) n (%)
same,Stomatitis,tablet 300 mg (n=3),0 n (%)
same,Vomiting,tablet 300 mg (n=3),1 (33.3) n (%)
same,Weight decreased,tablet 300 mg (n=3),2 (66.7) n (%)
same,AE leading to death,tablet 400 mg (n=30),5 (16.7) n (%)
same,AE leading to discontinuation,tablet 400 mg (n=30),9 (30.0) n (%)
same,AE leading to dose reduction,tablet 400 mg (n=30),6 (20.0) n (%)
same,AE leading to treatment interruption,tablet 400 mg (n=30),28 (93.3) n (%)
same,Alopecia,tablet 400 mg (n=30),10 (33.3) n (%)
same,Any AE,tablet 400 mg (n=30),30 (100) n (%)
same,Arthralgia,tablet 400 mg (n=30),9 (30.0) n (%)
same,Asthenia,tablet 400 mg (n=30),10 (33.3) n (%)
same,Blood bilirubin increased,tablet 400 mg (n=30),15 (50.0) n (%)
same,Conjugated bilirubin increased,tablet 400 mg (n=30),7 (23.3) n (%)
same,Decreased appetite,tablet 400 mg (n=30),11 (36.7) n (%)
same,Diarrhoea,tablet 400 mg (n=30),19 (63.3) n (%)
same,Dry mouth,tablet 400 mg (n=30),12 (40.0) n (%)
same,Dry skin,tablet 400 mg (n=30),7 (23.3 n (%)
same,Dysgeusia,tablet 400 mg (n=30),10 (33.3) n (%)
same,Epistaxis,tablet 400 mg (n=30),14 (46.7) n (%)
same,Fatigue,tablet 400 mg (n=30),9 (30.0) n (%)
same,Hyperbilirubinaemia,tablet 400 mg (n=30),11 (36.7) n (%)
same,Hyperphosphataemia,tablet 400 mg (n=30),8 (26.7) n (%)
same,Hypertension,tablet 400 mg (n=30),8 (26.7) n (%)
same,Jaundice,tablet 400 mg (n=30),11 (36.7) n (%)
same,Mucosal inflammation,tablet 400 mg (n=30),7 (23.3) n (%)
same,Myalgia,tablet 400 mg (n=30),3 (10.0) n (%)
same,Nasal dryness,tablet 400 mg (n=30),6 (20.0) n (%)
same,Nausea,tablet 400 mg (n=30),7 (23.3) n (%)
same,Onycholysis,tablet 400 mg (n=30),3 (10.0) n (%)
same,Palmar-plantar eryrthodysaestesia,tablet 400 mg (n=30),15 (50.0) n (%)
same,Related AE,tablet 400 mg (n=30),29 (96.7) n (%)
same,Related SAEs,tablet 400 mg (n=30),4 (13.3) n (%)
same,Stomatitis,tablet 400 mg (n=30),17 (56.7) n (%)
same,Vomiting,tablet 400 mg (n=30),5 (16.7) n (%)
same,Weight decreased,tablet 400 mg (n=30),5 (16.7) n (%)
